Source: ChEMBL document CHEMBL1149327, “Punaglandins, chlorinated prostaglandins, function as potent Michael receptors to inhibit ubiquitin isopeptidase activity” (J Med Chem, 2004)

Key:
Type in all cases: functional, cell-based
[1] = system: HCT cell line; experiment: Cytotoxicity against wild type p21-l- gene in human colon tumor 116 (HCT 116) cell lines was determined
In short: (§1)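 HCT 116 wild-type and isogenic p53- or p21-disrupted lines (McCoy's 5A, 10% FBS) seeded at 3.0 × 10^3/well, adhered 24 h, then treated at varying concentrations for 48 h, eight replicates, DMSO controls. Viability by MTS, absorbance 490 nm after 2–3 h, expressed as % of same-plate DMSO control; EC50 fitted from log concentration–response curve; done twice.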

[2] = system: HCT cell line; experiment: Cytotoxicity against wild type p53-l- gene in human colon tumor 116 (HCT 116) cell lines was determined; in short: as §1
[3] = system: HCT cell line; experiment: Cytotoxicity against wild type p53 gene in human colon tumor 116 (HCT 116) cell lines was determined; in short: as §1
[4] = system: HCT cell line; experiment: Cytotoxicity against wild type p21 gene in human colon tumor 116 (HCT 116) cell lines was determined; in short: as §1
[5] = system: RKO; experiment: Cytotoxicity against human RKO cell line
In short: (§2)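 RKO and RKO-E6 cells (DMEM, 10% FBS, 37 °C, 5% CO2) seeded at 5.0 × 10^3/well, adhered 24 h, then exposed to varying concentrations for 48 h, eight replicates, DMSO controls. MTS conversion read at 490 nm after 2–3 h; growth as % of same-plate DMSO control; EC50 from concentration–response curve. Assay run twice.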

[6] = system: RKO; experiment: Cytotoxicity against human RKO-E6 cell line; settings: RKOE6; in short: as §2

## CCCCC/C=C\C[C@@]1(O)C=C(Cl)C(=O)[C@@H]1[C@@H](OC(C)=O)[C@H](OC(C)=O)[C@H](CCCC(=O)OC)OC(C)=O
[1]
  EC50: 40 nM
[2]
  EC50: 40 nM
[3]
  EC50: 40 nM
[4]
  EC50: 47 nM

## CCCCC/C=C\C[C@@]1(O)C=C(Cl)C(=O)[C@@H]1C[C@H](OC(C)=O)[C@H](CCCC(=O)OC)OC(C)=O
[1]
  EC50: 320 nM
[2]
  EC50: 360 nM
[3]
  EC50: 340 nM
[4]
  EC50: 330 nM
[5]
  EC50: 440 nM
[6]
  EC50: 470 nM

## CC/C=C/C/C=C\C[C@@]1(O)C=C(Cl)C(=O)/C1=C/[C@H](OC(C)=O)[C@H](CCCC(=O)OC)OC(C)=O
[1]
  EC50: 300 nM
[2]
  EC50: 370 nM
[3]
  EC50: 320 nM
[4]
  EC50: 290 nM

## CCCCC/C=C\C[C@@]1(O)C=C(Cl)C(=O)/C1=C/[C@H](OC(C)=O)[C@H](CCCC(=O)OC)OC(C)=O [PUNAGLANDIN 4]
[1]
  EC50: 280 nM
[2]
  EC50: 350 nM
[3]
  EC50: 330 nM
[4]
  EC50: 340 nM
[5]
  EC50: 310 nM
[6]
  EC50: 370 nM
